One block for each molecule: values may come before it.
Legend:
[1] = Metabolic stability (% remaining at 30 mins) in human S9.; assay type: ADME; conditions: human S9 fraction
Summary of the method: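 Incubated 30 min with human liver S9 (2 mg/mL protein, NADH added), n=2. Reported as % parent remaining.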

[2] = Oral bioavailability in rat (dose 2 mg/kg); assay type: ADME, organism-based; conditions: in vivo
[3] = Maximum concentration in rat after 2 mg/kg peroral administration; assay type: ADME, organism-based; design: dose 2 mg/kg, route oral; conditions: in vivo, po
Cytochrome P450 1A2 = biological target: T1, Cytochrome P450 1A2 (Homo sapiens, UniProt P05177); assay: Inhibition of human cytochrome P450 1A2
T1 sequence (P05177 whole entry): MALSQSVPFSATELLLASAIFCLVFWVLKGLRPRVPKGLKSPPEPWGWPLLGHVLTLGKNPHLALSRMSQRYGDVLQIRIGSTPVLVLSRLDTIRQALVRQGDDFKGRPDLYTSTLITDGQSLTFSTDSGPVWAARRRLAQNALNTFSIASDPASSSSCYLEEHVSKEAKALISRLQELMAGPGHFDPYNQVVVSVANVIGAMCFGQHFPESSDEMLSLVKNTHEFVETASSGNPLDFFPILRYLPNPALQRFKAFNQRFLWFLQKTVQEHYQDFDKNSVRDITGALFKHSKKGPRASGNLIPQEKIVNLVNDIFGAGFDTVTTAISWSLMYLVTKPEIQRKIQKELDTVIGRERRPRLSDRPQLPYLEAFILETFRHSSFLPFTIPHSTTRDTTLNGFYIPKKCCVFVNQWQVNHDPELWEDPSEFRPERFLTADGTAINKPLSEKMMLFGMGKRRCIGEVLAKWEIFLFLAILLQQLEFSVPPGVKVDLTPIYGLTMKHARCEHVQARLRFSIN

[4] = Time to reach maximum concentration in rat after 2 mg/kg peroral administration; 4-6; assay type: ADME, organism-based; design: dose 2 mg/kg, route oral; conditions: in vivo, po
Cavia porcellus [5] = species: Cavia porcellus; assay: Electrophysiological effect on isolated guinea pig heart as change in coronary perfusion pressure at 10 uM; assay type: functional
Cavia porcellus [6] = species: Cavia porcellus; assay: Electrophysiological effect on isolated guinea pig heart as change in H-V interval at 3 uM; assay type: functional
[7] = Clearance of compound in rat after 1 mg/kg i.v. administration; assay type: ADME, organism-based; design: dose 1 mg/kg, route intravenous; conditions: plasma, iv, read-out: Clp
Cytochrome P450 3A4 [8] = biological target: T2, Cytochrome P450 3A4 (Homo sapiens, UniProt P08684); assay: Inhibition of human cytochrome P450 3A4
T2 sequence (P08684 whole entry): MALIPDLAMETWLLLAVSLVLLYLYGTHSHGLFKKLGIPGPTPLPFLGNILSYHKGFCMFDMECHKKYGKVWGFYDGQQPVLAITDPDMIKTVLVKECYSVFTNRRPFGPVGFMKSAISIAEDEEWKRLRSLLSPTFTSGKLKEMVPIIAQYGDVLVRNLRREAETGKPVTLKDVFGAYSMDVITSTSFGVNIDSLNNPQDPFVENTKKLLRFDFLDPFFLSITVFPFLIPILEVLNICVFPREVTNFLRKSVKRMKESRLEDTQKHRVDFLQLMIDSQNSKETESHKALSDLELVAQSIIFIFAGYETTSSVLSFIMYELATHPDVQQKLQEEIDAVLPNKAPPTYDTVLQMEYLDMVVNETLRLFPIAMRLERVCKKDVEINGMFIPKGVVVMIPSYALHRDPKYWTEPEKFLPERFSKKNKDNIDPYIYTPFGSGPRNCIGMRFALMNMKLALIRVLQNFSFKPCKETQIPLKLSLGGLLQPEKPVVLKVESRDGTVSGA

[9] = Volume of distribution of compound in rat after 1 mg/kg i.v. administration; assay type: ADME, organism-based; design: dose 1 mg/kg, route intravenous; conditions: in vivo, iv, read-out: Vdss
[10] = Total concentration in rat after 1 mg/kg i.v. administration in 24 hours; assay type: ADME, organism-based; design: dose 1 mg/kg, route intravenous; conditions: in vivo, iv
[11] = Total concentration in rat after 2 mg/kg peroral administration in 24 hours; assay type: ADME, organism-based; design: dose 2 mg/kg, route oral; conditions: in vivo, po
Cavia porcellus [12] = species: Cavia porcellus; assay: Electrophysiological effect on isolated guinea pig heart as change in S-H interval at 10 uM; assay type: functional
Cavia porcellus [13] = species: Cavia porcellus; assay: Electrophysiological effect on isolated guinea pig heart as change in coronary perfusion pressure at 3 uM; assay type: functional
Cavia porcellus [14] = species: Cavia porcellus; assay: Electrophysiological effect on isolated guinea pig heart as change in H-V interval at 10 uM; assay type: functional
[15] = Half life in rat after 2 mg/kg peroral administration; assay type: ADME, organism-based; design: dose 2 mg/kg, route oral; conditions: in vivo, po
Cytochrome P450 2C9 = Cytochrome P450 2C9 (Homo sapiens, UniProt P11712); assay: Inhibition of cytochrome P450 2C9 (human)
Sequence of Cytochrome P450 2C9 (P11712 whole entry): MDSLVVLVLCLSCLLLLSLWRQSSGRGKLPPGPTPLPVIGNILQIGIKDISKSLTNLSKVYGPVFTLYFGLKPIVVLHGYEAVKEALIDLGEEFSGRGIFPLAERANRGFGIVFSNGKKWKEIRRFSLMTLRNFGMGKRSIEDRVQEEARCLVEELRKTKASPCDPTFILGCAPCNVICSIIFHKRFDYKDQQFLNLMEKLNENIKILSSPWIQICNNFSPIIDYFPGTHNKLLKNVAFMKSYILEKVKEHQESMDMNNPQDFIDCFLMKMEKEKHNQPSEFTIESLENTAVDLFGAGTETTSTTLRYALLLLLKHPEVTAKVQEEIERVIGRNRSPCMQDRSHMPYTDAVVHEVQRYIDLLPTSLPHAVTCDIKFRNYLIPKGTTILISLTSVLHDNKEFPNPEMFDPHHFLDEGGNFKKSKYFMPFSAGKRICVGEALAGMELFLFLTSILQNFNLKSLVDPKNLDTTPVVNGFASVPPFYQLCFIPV

[16] = Half life in rat after 1 mg/kg i.v. administration; assay type: ADME, organism-based; design: dose 1 mg/kg, route intravenous; conditions: in vivo, iv
Cavia porcellus [17] = species: Cavia porcellus; assay: Electrophysiological effect on isolated guinea pig heart as change in S-H interval at 3 uM; assay type: functional
[18] = biological target: T3, Peroxisomal acyl-coenzyme A oxidase 1 (Rattus norvegicus) (UniProt P07872); assay: Inhibition of rat heart mitochondrial Palmitoyl-CoA oxidation at 100 uM
T3 sequence (whole entry): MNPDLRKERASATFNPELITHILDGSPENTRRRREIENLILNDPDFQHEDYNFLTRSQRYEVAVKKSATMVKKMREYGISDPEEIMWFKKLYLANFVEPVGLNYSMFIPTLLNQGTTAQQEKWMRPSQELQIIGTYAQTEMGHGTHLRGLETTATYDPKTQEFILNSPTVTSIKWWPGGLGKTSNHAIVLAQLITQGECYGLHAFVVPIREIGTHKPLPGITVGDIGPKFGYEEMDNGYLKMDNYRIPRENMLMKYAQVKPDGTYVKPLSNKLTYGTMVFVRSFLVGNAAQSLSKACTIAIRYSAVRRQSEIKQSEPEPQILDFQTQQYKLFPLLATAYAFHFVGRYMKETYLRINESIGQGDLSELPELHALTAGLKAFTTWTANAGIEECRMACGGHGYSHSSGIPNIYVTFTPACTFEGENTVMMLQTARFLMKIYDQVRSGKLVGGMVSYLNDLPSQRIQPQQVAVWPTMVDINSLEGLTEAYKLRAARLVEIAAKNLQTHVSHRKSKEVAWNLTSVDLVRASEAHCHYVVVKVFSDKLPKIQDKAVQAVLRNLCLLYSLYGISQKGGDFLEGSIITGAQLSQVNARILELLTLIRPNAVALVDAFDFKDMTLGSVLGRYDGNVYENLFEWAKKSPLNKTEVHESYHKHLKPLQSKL
Summary of the method: (§1)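 Rat heart mitochondrial preparations incubated with 1-[¹⁴C]-palmitoylCoA as the long-chain fatty acid oxidation substrate. Oxidation inhibition was reported as % inhibition at the listed test concentration, averaged from two or three measurements.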

[19] = biological target: T3, Peroxisomal acyl-coenzyme A oxidase 1 (Rattus norvegicus); assay: Inhibition of rat heart mitochondrial Palmitoyl-CoA oxidation at 30 uM; summary of the method: as §1
Cytochrome P450 3A4 [20] = biological target: T2, Cytochrome P450 3A4; assay: Inhibition of cytochrome P450 3A4 (human)

- remaining at 0.5 h [1]: 28%
Structure (SMILES): Cc1nc2cc(OC[C@H](O)CN3CCN(CC(=O)Nc4ccc(C(F)(F)F)cc4)CC3)ccc2s1

- bioavailability [2]: 17.5%
- Cmax [3]: 26.3 ng/mL
- IC50 (Cytochrome P450 1A2): > 100 µM
- Tmax [4]: 6 h
- remaining at 0.5 h [1]: 62%
- clearance [7]: 13.5 mL/min/kg
- IC50 (Cytochrome P450 3A4 [8]): 39 µM
- Vd [9]: 3.4 L/kg
- AUC at 24 h [10]: 1320 ng·h/mL
- AUC at 24 h [11]: 230 ng·h/mL
- half-life [15]: 2.6 h
- IC50 (Cytochrome P450 2C9): > 100 µM
- half-life [16]: 3 h
Structure (SMILES): CCn1c2ccccc2c2cc(NC(=O)CN3CCN(C[C@@H](O)COc4ccc5sc(C)nc5c4)CC3)ccc21
- Delta CPP (Cavia porcellus [5]): -0.4 mmHg
- Delta H-V (Cavia porcellus [6]): 0 ms
- Delta S-H (Cavia porcellus [12]): 1 ms
- Delta CPP (Cavia porcellus [13]): 0.7 mmHg
- Delta H-V (Cavia porcellus [14]): 0 ms
- Delta S-H (Cavia porcellus [17]): 0 ms

- inhibition [18]: 35%
Structure (SMILES): Cc1nc2cc(OC[C@H](O)CN3CCN(CC(=O)Nc4ccc(C(N)=O)cc4)CC3)ccc2s1

- remaining at 0.5 h [1]: 45%
Structure (SMILES): Cc1nc2cc(OC[C@H](O)CN3CCN(CC(=O)N[C@H](C)c4ccc5ccccc5c4)CC3)ccc2s1

- IC50 (Cytochrome P450 3A4 [20]): 7.9 µM
- IC50 (Cytochrome P450 1A2): 31 µM
- remaining at 0.5 h [1]: 63%
- IC50 (Cytochrome P450 2C9): 30 µM
Structure (SMILES): Cc1nc2cc(OC[C@H](O)CN3CCN(CC(=O)Nc4ccc(-c5ccccc5)cc4)CC3)ccc2s1
- Delta H-V (Cavia porcellus [6]): 0.5 ms
- Delta CPP (Cavia porcellus [13]): -6.6 mmHg
- Delta S-H (Cavia porcellus [17]): 5 ms

- remaining at 0.5 h [1]: 25%
Structure (SMILES): Cc1nc2cc(OC[C@H](O)CN3CCN(CC(=O)Nc4ccc(Cl)c(C(F)(F)F)c4)CC3)ccc2s1

- remaining at 0.5 h [1]: 35%
Structure (SMILES): Cc1nc2cc(OC[C@H](O)CN3CCN(CC(=O)Nc4cccc5[nH]ccc45)CC3)ccc2s1

- remaining at 0.5 h [1]: 23%
Structure (SMILES): Cc1nc2cc(OC[C@H](O)CN3CCN(CC(=O)N[C@@H](C)c4ccccc4)CC3)ccc2s1

- remaining at 0.5 h [1]: 34%
Structure (SMILES): Cc1nc2cc(OC[C@H](O)CN3CCN(CC(=O)Nc4cc(Cl)c(Cl)c(Cl)c4)CC3)ccc2s1

- inhibition [19]: 16%
Structure (SMILES): Cc1nc2cc(OC[C@H](O)CN3CCN(CC(=O)Nn4nnc5ccccc54)CC3)ccc2s1

Further lines, the molecule ahead of its results:

Structure (SMILES): Cc1ccc(NC(=O)CN2CCN(C[C@@H](O)COc3ccc4sc(C)nc4c3)CC2)cc1
- remaining at 0.5 h [1]: 51%

Structure (SMILES): Cc1nc2cc(OC[C@H](O)CN3CCN(CC(=O)Nc4cccc(Oc5ccccc5)c4)CC3)ccc2s1
- remaining at 0.5 h [1]: 15%

Structure (SMILES): Cc1nc2cc(OC[C@H](O)CN3CCN(CC(=O)NC4CCCCC4)CC3)ccc2s1
- remaining at 0.5 h [1]: 37%

Structure (SMILES): Cc1nc2cc(OC[C@H](O)CN3CCN(CC(=O)Nc4cccc5nsnc45)CC3)ccc2s1
- remaining at 0.5 h [1]: 11%

Structure (SMILES): Cc1nc2cc(OC[C@H](O)CN3CCN(CC(=O)N[C@@H](C)c4ccc(F)cc4)CC3)ccc2s1
- remaining at 0.5 h [1]: 10%

Structure (SMILES): Cc1nc2cc(OC[C@H](O)CN3CCN(CC(=O)NCc4ccc(Cl)cc4)CC3)ccc2s1
- remaining at 0.5 h [1]: 16%

Structure (SMILES): Cc1nc2cc(OC[C@H](O)CN3CCN(CC(=O)N[C@H](C)c4ccc(F)cc4)CC3)ccc2s1
- inhibition [19]: 40%

Structure (SMILES): Cc1nc2cc(OC[C@H](O)CN3CCN(CC(=O)N[C@H]4CCc5ccccc54)CC3)ccc2s1
- remaining at 0.5 h [1]: 1%

Structure (SMILES): Cc1nc2cc(OC[C@H](O)CN3CCN(CC(=O)Nc4ccc(C#N)cc4)CC3)ccc2s1
- inhibition [19]: 42%

Structure (SMILES): Cc1nc2cc(OC[C@H](O)CN3CCN(CC(=O)Nc4ccc(Cl)c(Cl)c4)CC3)ccc2s1
- remaining at 0.5 h [1]: 29%

Structure (SMILES): Cc1nc2cc(OC[C@H](O)CN3CCN(CC(=O)NC4Cc5ccccc5C4)CC3)ccc2s1
- remaining at 0.5 h [1]: 2%

Structure (SMILES): Cc1nc2cc(OC[C@H](O)CN3CCN(CC(=O)Nc4cccc5ccccc45)CC3)ccc2s1
- remaining at 0.5 h [1]: 50%

Reference: ChEMBL document CHEMBL1148425, “New fatty acid oxidation inhibitors with increased potency lacking adverse metabolic and electrophysiological properties” (Bioorg Med Chem Lett, 2004)
